# Data published in publication PMC9315039 (Angewandte Chemie (International Ed. in English), 2022).
# Read-outs that look alike come from different tables or passages of the source.
# Experiments:
# SIRT5 [1] = target: T1, SIRT5 (Homo sapiens, UniProt Q9NXA8); experiment: End-point SIRT5 deglutarylase inhibition assay; assay type: biochemical; conditions: Figure 1A; inhibitor 100 μM; NI = no inhibition
# T1 sequence (Q9NXA8 34-310): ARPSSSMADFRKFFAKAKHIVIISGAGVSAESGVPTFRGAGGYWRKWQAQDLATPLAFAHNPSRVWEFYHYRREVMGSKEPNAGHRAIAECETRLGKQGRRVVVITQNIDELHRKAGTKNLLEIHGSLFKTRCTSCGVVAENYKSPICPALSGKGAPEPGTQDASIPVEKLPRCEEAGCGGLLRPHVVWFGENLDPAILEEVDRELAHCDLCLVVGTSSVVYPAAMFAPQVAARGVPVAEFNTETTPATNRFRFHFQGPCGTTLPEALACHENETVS
# How it was run: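 End-point deglutarylase assay using recombinant SIRT5 (150 nM) with Ac-LGKglut-AMC substrate (50 μM). Results are given as IC50 from dose-response curves (mean ± SD) or as %-inhibition at stated concentrations. Each value comes from at least two individual assays run in duplicate.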
# SIRT5 [2] = target: T1, SIRT5; experiment: Continuous SIRT5 enzyme inhibition assay; assay type: biochemical
# How it was run: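 Continuous trypsin-coupled progression-curve assay with SIRT5 80 nM, NAD⁺ 500 μM, Ac-LGKglu-AMC 40 μM and trypsin 1.70 ng×μL⁻¹, run at several inhibitor concentrations. k_obs was plotted against inhibitor concentration and fitted to slow-binding mechanism A or B, giving Ki and rate constants.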
# SIRT5 in HEK293T cells = target: T2, SIRT5 in HEK293T cells (Homo sapiens, UniProt Q9NXA8); experiment: Isothermal dose-response cellular thermal shift assay; assay type: cell-based
# T2 sequence (Q9NXA8 37-310): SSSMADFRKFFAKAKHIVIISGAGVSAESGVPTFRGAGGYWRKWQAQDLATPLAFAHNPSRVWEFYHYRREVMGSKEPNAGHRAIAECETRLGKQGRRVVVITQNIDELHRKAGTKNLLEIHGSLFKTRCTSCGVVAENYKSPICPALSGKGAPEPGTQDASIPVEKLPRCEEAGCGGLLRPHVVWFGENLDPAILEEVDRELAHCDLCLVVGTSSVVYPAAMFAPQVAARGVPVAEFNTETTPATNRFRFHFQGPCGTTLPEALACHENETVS
# How it was run: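 ITDRF-CETSA in HEK293T cells. Cells were treated 2 h with test compound at 2.6 nM–10 μM, with a reference inhibitor at 10 μM as internal control. Samples were heated at 52 °C and soluble SIRT5 was detected by immunoblot. EC50 came from fitted dose-response curves (n≥2), and EC50s of masked/unmasked pairs were compared.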
# SKM-1 cells = experiment: MTT cell viability assay, SKM-1; assay type: cell-based; conditions: concentrations up to 100 μM
# How it was run: (§1)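 Viability dose-response in cultured SKM-1, OCI-AML2, MOLM-13 (AML) and HEK293T cells, with concentrations up to 100 μM. GI50 was taken from dose-response curves. Data come from three individual assays performed in duplicate.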
# HEK293T cells = experiment: MTT cell viability assay, HEK293T; assay type: cell-based, human; conditions: concentrations up to 100 μM
# How it was run: as §1
# [3] = test system: SIRT5 activity in HeLa cells; experiment: Live cell imaging of SIRT5 activity; assay type: cell-based; conditions: 10 μM inhibitor, co-treatment with labeled peptide substrate 250 µM, 6 hours
# How it was run: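 HeLa cells were co-treated with a dye-labeled succinylated peptide substrate and test compound at 10 μM. Mitochondrial SIRT5 desuccinylation triggers peptide self-assembly, and the resulting fluorescence was read in cells. This was single-concentration only, without dose-response.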
Compound,%-inhibition of SIRT5 deglutarylase activity at 100 μM (SIRT5 [1]),Ki (SIRT5 [2]),EC50 (SIRT5 in HEK293T cells),further results
CCCCNC(=S)NCCCC[C@H](NS(=O)(=O)c1cccc(F)c1)C(=O)N[C@@H](Cc1c[nH]c2ccccc12)C(=O)NC1CCC1 [Compound 2],did not show substantial inhibition,,,
O=C(NC1CCC1)[C@H](Cc1c[nH]c2ccccc12)NC(=O)[C@H](CCCCNC(=S)NCCCO)NS(=O)(=O)c1cccc(F)c1 [Compound 3],did not show substantial inhibition,,,
NC(=O)CCNC(=S)NCCCC[C@H](NS(=O)(=O)c1cccc(F)c1)C(=O)N[C@@H](Cc1c[nH]c2ccccc12)C(=O)NC1CCC1 [Compound 4],,micromolar range,,

# Second part, led by results:
%-inhibition of SIRT5 deglutarylase activity at 100 μM (SIRT5 [1]),Ki (SIRT5 [2]),EC50 (SIRT5 in HEK293T cells),Compound,further results
,,> 10000 nM,O=C1CC(CCNC(=S)NCCCC[C@H](NS(=O)(=O)c2cccc(F)c2)C(=O)N[C@@H](Cc2c[nH]c3ccccc23)C(=O)NC2CCC2)=NO1 [Compound 22],Ki (SIRT5 [2]; Ki): ~100 nM
,low nanomolar range,1300 nM,O=C(NC1CCC1)[C@H](Cc1c[nH]c2ccccc12)NC(=O)[C@H](CCCCNC(=S)NCCc1nnn[nH]1)NS(=O)(=O)c1cccc(F)c1 [Compound 24],"decrease in viability of SKM-1 cells (SKM-1 cells): None of the acidic compounds 1, 16, and 24 caused substantial decrease in viability; decrease in viability of HEK293T cells (HEK293T cells): None of the acidic compounds 1, 16, and 24 caused substantial decrease in viability; inhibition of SIRT5 activity in HeLa cells (fluorescence) [3]: inhibition of SIRT5 activity"
,micromolar range,,O=C(CCNC(=S)NCCCC[C@H](NS(=O)(=O)c1cccc(F)c1)C(=O)N[C@@H](Cc1c[nH]c2ccccc12)C(=O)NC1CCC1)NO [Compound 27],
